Assay results: PubChem BioAssay
Unmarked numbers belong to inactive results. Results filed as inconclusive are left out. The source made the active and inactive calls.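 The calls were made as follows, unless noted: active = viability increase at or above a cutoff of the median across tested compounds plus 3 SD (cut at about 8.5% in these data, passing the limit was not always enough); inconclusive = some gains above the cutoff, reason not given; inactive = the rest.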

Tests used:
[1] = S. cerevisiae growth inhibition in permissive medium (OD615), pilot counter-assay for S. cerevisiae lifespan shortening project, permissive growth control (AID 705;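 active = growth inhibition above 25% in both replicates, a cutoff set 3 SD above the mean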); conditions: OD615, 24 h, at 10 µM, active compounds read high
Summary of the method: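 Material: engineered DeaD yeast; Compound: one dose 10 µM, DMSO 0.25% final; Detection: absorbance (optical density) at 615 nm; Buffer or medium: permissive raffinose/galactose medium; Timing: 24 h exposure, 30 °C.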

[2] = S. cerevisiae growth inhibition in restrictive medium, OD615, pilot screen, restrictive growth control, yeast lifespan reduction project (AID 706;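 active = growth inhibition above a set limit, 3 SD over mean compound inhibition, in both replicates, cut at about 43% in these data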;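 also: modified DeaD lifespan yeast strain shifted to restrictive glucose medium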); conditions: OD615, 48 h, at 10 µM, active compounds read high
Summary of the method: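 Buffer or medium: restrictive glucose medium (CSMM-D); test system: modified S. cerevisiae; doses: single dose of 10 µM compound final, 0.25% DMSO; schedule: 48 h compound exposure at 30 °C; detection: absorbance (optical density) measured at 615 nm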

[3] = doxorubicin toxicity protection in MRP-1 cells – H69AR cells, CellTiter-Glo, duplicate, MRP-1 activator project, pilot screen (AID 807); conditions: H69AR viability with doxorubicin, CellTiter-Glo luminescence; at 10 µM; active compounds read high;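 also: compound pretreatment 18-22 h then 72 h combined with doxorubicin; 0% = doxorubicin alone and 100% = vehicle without doxorubicin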
[4] = viability of PTEN-null HCT116 cells – cell-based, HCT116 clonal line, CellTiter-Glo, pilot screen (AID 824;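 active = viability at or below 27.92% in each of two runs, the all-compound median minus 4 SD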;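 also: 0% = 20 µM Hyamine control and 100% = vehicle cell control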); conditions: HCT116 PTEN-deleted viability, 60 h, at 10 µM, active compounds read low
[5] = RAM pathway blockade in budding yeast – dse1pr::URA3 reporter, 5-FOA selection, pilot screen (AID 869;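 active = inhibition over a set limit, the all-compound mean plus 3 SD, in both replicate runs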;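 also: 0% = DMSO wells with no growth and 100% = 10 µM 1-NA-PP1 with full growth; RAM network block rescues cells from 5-FOA so hits raise OD615 growth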); conditions: S. cerevisiae dse1pr::URA3 5-FOA growth, OD615, 2 d; at 10 µM; active compounds read high; strain carries analog-sensitive mutant Cbk1 kinase
[6] = RAM signaling pathway blockade in yeast – S. cerevisiae, Pdr1DBD-CYC8 efflux-inhibited sensitized strain, primary screen (AID 1298;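 active = RAM network inhibition above 8.4% in each of two replicates, 3 SD over the compound average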;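 also: 0% = DMSO untreated cells without growth and 100% = 10 µM 1-NA-PP1 full growth; higher means more yeast growth rescued from 5-FOA killing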); conditions: S. cerevisiae cbk1-as DSE1-URA3 strain, 5-FOA growth OD615, 2 d; at 50 µM; active compounds read high

| Structure (SMILES) | growth inhibition [1] [%] | growth inhibition [2] [%] | viability increase [3] [%] | viability [4] | inhibition [5] [%] | RAM network inhibition [6] [%] |
| --- | --- | --- | --- | --- | --- | --- |
| CCC1CCCCN1C(=O)Cn1c(=O)oc2ccccc21 (stereo not given) | -8.32 | -4.71 | -2.07 | 101% | 1.96 | 4.3 |
| Cc1ccc2nc(NC(=O)c3cccs3)sc2c1 | -2.67 | 10.6 | -4.54 | 69.2% | 1.29 | 4.15 |
| Cc1ccc(NC(=O)CC2SC3=NCCN3C2=O)cc1 (stereo not given) | 3.71 | 10.6 | 3.08 | 96.1% | 1.66 | 1.49 |
| Cc1ccc(OCC(O)CN2CCN(c3ccccc3)CC2)cc1 (stereo not given) | -3.02 | -2.13 | -0.7 | 99.9% | 1.23 | 7.87 |
| Cc1ccc(S(=O)(=O)N(CC(=O)N2CCOCC2)C2CCCCC2)cc1 | -7.12 | -1.69 | -2.71 | 103% | 1.29 | 1.99 |
| COc1ccc(N(CC(=O)NCc2ccco2)S(C)(=O)=O)cc1Cl | -14.3 | -4.89 | -3.2 | 91.7% | 2.38 | 6.11 |
| COc1ccc(OC)c(NC(=O)C(CC(C)C)NC(=O)C2CCCCC2)c1 (stereo not given) | -5.08 | 11.6 | -5.29 | 86% | 1.02 | 3.18 |
| O=c1c2cnn(-c3ccccc3)c2nc(-c2ccco2)n1-c1ccccc1 | -4.83 | -7.2 | -5.59 | 55.4% | 1.39 | 8.81 |
| Cc1ccc(CNC(=O)c2oc3ccc(S(=O)(=O)N4CCC5(CC4)OCCO5)cc3c2C)cc1 | -11 | -10 | -0.6 | 52.6% | 1.35 | 2.87 |
| COc1cc2c(cc1NC(C)=O)CCCC2 | -5.3 | -0.3 | -4.13 | 100% | 1.28 | 1.23 |
| O=C(NCc1ccco1)c1ccc(CN2CCOCC2)cc1 | -5.32 | 1.69 | -3.13 | 105% | 2.41 | 2.2 |
| O=c1c2c(nc3c(-c4ccccc4)c[nH]n13)CCCC2 | -7.02 | -8.55 | -5.26 | 49.2% | 1.02 | 0.27 |
| O=C(CCCSc1nc2ccccc2s1)NCc1ccco1 | 1.82 | -1.56 | -2.85 | 86.3% | 1.28 | -0.82 |
| CCc1nnc2n1N=C(c1ccc(-c3cc(Cl)ccc3Cl)o1)CS2 | 9.53 | 26.5 | -7.22 | 22.4% (active) | 2.5 | 5.16 |
| COc1ccc(S(=O)(=O)Nc2ccc(S(=O)(=O)N3CCOCC3)cc2)cc1 | -3.87 | -1.83 | -1.49 | 101% | 1.18 | 2.87 |
| NC(=O)CCn1nc(-c2ccccc2)c2ccccc2c1=O | 6.63 | 13.7 | -2.48 | 96.8% | 0.31 | 0 |
| O=C(c1ccco1)N1CCCC(c2nc(-c3ccc(S(=O)(=O)NCc4ccccc4)cc3)no2)C1 (stereo not given) | -8.47 | -27.3 | -2.74 | 47.4% | 1.58 | 3.3 |
| O=C(c1ccco1)c1n[nH]nc1-c1ccccc1 | -19.6 | -5.81 | -3.17 | 102% | 1.16 | 1.94 |
| O=C(NC1(C(F)(F)F)Oc2ccccc2O1)N1CCCC1 | -3.63 | -7.95 | -6.12 | 81.3% | 0.56 | 1.58 |
| O=C(CN1CCCCC1)Nc1ccc(F)c(Cl)c1 | 5.67 | 4.63 | -2.13 | 98.4% | 1.7 | -0.11 |

| Structure (SMILES) | growth inhibition [1] [%] | growth inhibition [2] [%] | viability increase [3] [%] | viability [4] | inhibition [5] [%] | RAM network inhibition [6] [%] |
| --- | --- | --- | --- | --- | --- | --- |
| CC(NC(=O)c1ccccc1O)c1ccccc1 (stereo not given) | 0.015 | -2.42 | 0.41 | 94.1% | 0.1 | 0 |
| C=CCC1(O)C(=O)N2C(=C1C(=O)N1CCOCC1)c1ccccc1CC2(C)C (stereo not given) | 5.07 | -8.41 | -2.47 | 99.4% | 0.41 | 2.11 |
| COc1ccc(NC(=O)c2oc3ccccc3c2C)c(OC)c1 | -7.12 | -1.27 | -3.83 | 96.1% | 0.97 | 7.99 |
| Cc1oc(-c2cccc(Cl)c2)nc1CN1CCC(C(=O)N2CCN(c3ccccn3)CC2)CC1 | -5.81 | -1.31 | -7.36 | 27% (active) | 0.99 | 4.79 |
| O=C(O)CNS(=O)(=O)c1ccc(F)cc1 | -6.07 | -7.54 | -0.77 | 94.4% | 2.21 | 0.32 |
| CCN(CC)c1ccc(CNC23CN4CN(CN(C4)C2)C3)cc1 | -8.69 | 2.79 | -2.2 | 94.1% | 1.72 | 2.4 |
| C#CCN1C(=O)C(O)(CC(=O)c2ccc(OC)c(OC)c2)c2ccccc21 (stereo not given) | 2.17 | 0.69 | -5.17 | 48% | 1.62 | 1.98 |
| Cc1ccc(S(=O)(=O)c2cccc(S(=O)(=O)N3CCCC3)c2)cc1S(=O)(=O)N1CCCC1 | -2.43 | -5.35 | -3.64 | 44.4% | 1.4 | 2.38 |
| CC1Cc2ccccc2N1Cc1nc2scc(-c3cccs3)c2c(=O)[nH]1 (stereo not given) | 1.81 | 0.44 | -3.6 | 95.3% | 1.77 | 5.16 |
| COc1ccccc1CNC(=O)CCS(=O)(=O)c1cccs1 | -15.9 | -3.45 | -3.06 | 103% | 1.43 | 0.82 |
| Cc1ccc(Cl)cc1N(CC(=O)N1CCCCCC1)S(C)(=O)=O | -9.3 | 10.7 | -3.63 | 93.4% | 0.635 | 1.37 |
| Cc1c(C(=O)NCc2ccccc2)oc2ccc(S(=O)(=O)N3CCC4(CC3)OCCO4)cc12 | 5.31 | 2.71 | -4.5 | 66.5% | 3.6 | 2.96 |
| COCCNC(=O)c1ccc2c(=O)n(CCOC)c(=O)[nH]c2c1 | -8.7 | -15.7 | -3.33 | 91.3% | 0.805 | 0.78 |
| COc1cc(S(=O)(=O)N2CCCCCC2)c(OC)cc1Br | 0.23 | -10.7 | -0.06 | 77.4% | -0.43 | 5.23 |
| O=C(NCc1cccnc1)NC1(C(F)(F)F)Oc2ccccc2O1 | 4.4 | 5.9 | -5.46 | 67.2% | 0.81 | 3.16 |
| O=C(Nc1cccnc1)c1ccc(CN2CCc3ccccc3C2)cc1 | -3.88 | -5.93 | -2.11 | 93.3% | 2.54 | 2.06 |
| CCn1cc(C(=O)NCCCOC)c2cc(OC)c(OC)cc2c1=O | -10.7 | 0.745 | -2.42 | 104% | 2.5 | 3.59 |
| c1csc(CNc2ncnc3sccc23)c1 | 3.62 | -3.59 | -2 | 62.7% | 2.05 | 4.4 |
| COc1ccc(C)cc1NC(=O)CN(c1ccccc1)S(C)(=O)=O | -7.61 | -4.67 | -1.58 | 96% | 0.74 | 5.82 |
| Nc1ccc(O)c(-c2nc3ccccc3s2)c1 | 2.32 | 5.73 | -7.28 | 32.6% | 2.77 | 1.92 |
